Among the data in ChEMBL document CHEMBL1157100, “The alkyl-connected 2-amino-6-vinylpurine (AVP) crosslinking agent for improved selectivity to the cytosine base in RNA” (Bioorg Med Chem, 2010) are Activity and Tm values, retold here.

Format in all cases: nucleic-acid assay
In assay [1] the test system is Nucleic Acid. Kind of assay: Binding affinity to FAM-tagged d-(GAAAYAAGAGGAAAGA)-DNA assessed as crosslinking at 10 uM by alkylation method. The method in brief: (§1)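 Reactive ODN at 10 µM with 1 µM FAM-labeled target DNA or RNA in 100 mM NaCl, 50 mM MES pH 5 plus RNase OUT, mixed at 0 °C and then incubated at 37 °C. Reactions were stopped at set times with formamide/EDTA/bromophenol blue buffer. Products were resolved on 15% denaturing polyacrylamide gel with 7 M urea, and FAM band intensities were quantified to give crosslinking yield.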

Assay [2] deals with Nucleic Acid. Kind of assay: Binding affinity to FAM-tagged r-(GAAAYAAGAGGAAAGA)-RNA assessed as crosslinking at 10 uM by alkylation method. The method in brief:
as §1

In assay [3] the test system is Nucleic Acid. Kind of assay: Binding affinity to FAM-tagged r-(GAAAYAAGAGGAAAGA)-RNA assessed as crosslinking by PAGE. The essentials:
as §1

The test system of assay [4] is Nucleic Acid. Kind of assay: Binding affinity to FAM-tagged 27 mer RNA hairpin loop assessed as crosslinking at 10 uM by PAGE. The essentials: as §1
Assay [5] concerns Nucleic Acid. Kind of assay: Binding affinity to r-(ACGUGAAUUGUUCAACAGUAUGGGCAU)-RNA assessed as melting temperature at 1.5 uM by UV-visible spectrophotometry. The essentials: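 Each strand at 1.5 µM: ODN plus complementary 27-mer RNA in 100 mM NaCl, 50 mM MES pH 5. Samples were heated at 85 °C for 10 min and cooled slowly. Melting curves were recorded at 260 nm while warming 20 to 80 °C at 1.0 °C/min to obtain Tm.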

The test system of assay [6] is Nucleic Acid. Kind of assay: Binding affinity to FAM-tagged r-(CAAGCGGAGAAAYUAAUUGCGGGUCGC)-RNA assessed as crosslinking at 10 uM by alkylation method. The method in brief: as §1

Calls of active or inactive are those of the source. No cut-off for these calls is given here.

Turning to `CSCCc1nc(N)nc2c1ncn2CC[C@H]1C[C@H](OP(=O)(O)OC[C@H]2O[C@@H](n3cc(C)c(=O)[nH]c3=O)C[C@@H]2OP(=O)(O)OC[C@H]2O[C@@H](n3cc(C)c(=O)[nH]c3=O)C[C@@H]2OP(=O)(O)OC[C@H]2O[C@@H](n3ccc(N)nc3=O)[C@H](O)[C@@H]2OP(=O)(O)OC[C@H]2O[C@@H](n3cc(C)c(=O)[nH]c3=O)C[C@@H]2OP(=O)(O)OC[C@H]2O[C@@H](n3ccc(N)nc3=O)[C@H](O)[C@@H]2OP(=O)(O)OC[C@H]2O[C@@H](n3ccc(N)nc3=O)[C@H](O)[C@@H]2OP(=O)(O)OC[C@H]2O[C@@H](n3cc(C)c(=O)[nH]c3=O)C[C@@H]2OP(=O)(O)OC[C@H]2O[C@@H](n3cc(C)c(=O)[nH]c3=O)C[C@@H]2OP(=O)(O)OC[C@H]2O[C@@H](n3cc(C)c(=O)[nH]c3=O)C[C@@H]2OP(=O)(O)OC[C@H]2O[C@@H](n3ccc(N)nc3=O)[C@H](O)[C@@H]2OP(=O)(O)OC[C@H]2O[C@@H](n3cc(C)c(=O)[nH]c3=O)C[C@@H]2OP(=O)(O)O)[C@@H](COP(=O)(O)O[C@H]2C[C@H](n3cc(C)c(=O)[nH]c3=O)O[C@@H]2COP(=O)(O)O[C@H]2C[C@H](n3cc(C)c(=O)[nH]c3=O)O[C@@H]2COP(=O)(O)O[C@H]2C[C@H](n3cc(C)c(=O)[nH]c3=O)O[C@@H]2COP(=O)(O)O[C@H]2[C@@H](O)[C@H](n3ccc(N)nc3=O)O[C@@H]2CO)O1`, the outcome in the assay on Nucleic Acid [1], in the assay on Nucleic Acid [2] and with Nucleic Acid [3] was Active. For `CSCCc1nc(N)nc2c1ncn2[C@H]1C[C@H](OP(=O)(O)OC[C@H]2O[C@@H](n3cc(C)c(=O)[nH]c3=O)C[C@@H]2OP(=O)(O)OC[C@H]2O[C@@H](n3cnc4c(N)ncnc43)[C@H](O)[C@@H]2OP(=O)(O)OC[C@H]2O[C@@H](n3cc(C)c(=O)[nH]c3=O)C[C@@H]2OP(CCC#N)N(C(C)C)C(C)C)[C@@H](COP(=O)(O)O[C@H]2C[C@H](n3cc(C)c(=O)[nH]c3=O)O[C@@H]2COP(=O)(O)O[C@H]2C[C@H](n3cc(C)c(=O)[nH]c3=O)O[C@@H]2COP(=O)(O)O[C@H]2[C@@H](O)[C@H](n3cnc4c(N)ncnc43)O[C@@H]2COP(=O)(O)O[C@H]2[C@@H](O)[C@H](n3cnc4c(N)ncnc43)O[C@@H]2COP(=O)(O)O[C@H]2[C@@H](O)[C@H](n3cnc4c(N)ncnc43)O[C@@H]2COP(=O)(O)O[C@H]2[C@@H](O)[C@H](n3ccc(N)nc3=O)O[C@@H]2COP(=O)(O)O[C@H]2C[C@H](n3cc(C)c(=O)[nH]c3=O)O[C@@H]2COP(=O)(O)O[C@H]2[C@@H](O)[C@H](n3cnc4c(N)ncnc43)O[C@@H]2COP(=O)(O)O[C@H]2[C@@H](O)[C@H](n3cnc4c(=O)[nH]c(N)nc43)O[C@@H]2COP(=O)(O)O[C@H]2C[C@H](n3cc(C)c(=O)[nH]c3=O)O[C@@H]2COP(=O)(O)O[C@H]2[C@@H](O)[C@H](n3ccc(N)nc3=O)O[C@@H]2COP(=O)(O)O[C@H]2[C@@H](O)[C@H](n3cnc4c(N)ncnc43)O[C@@H]2COP(=O)(O)O[C@H]2C[C@H](n3cc(C)c(=O)[nH]c3=O)O[C@@H]2COP(=O)(O)O[C@H]2[C@@H](O)[C@H](n3cnc4c(N)ncnc43)O[C@@H]2COP(=O)(O)O[C@H]2C[C@H](n3cc(C)c(=O)[nH]c3=O)O[C@@H]2CO)O1` (some centres not stated), in the assay with Nucleic Acid [4], the outcome was inactive. Take `CSCCc1nc(N)nc2c1ncn2[C@H]1C[C@H](OP(=O)(O)OC[C@H]2O[C@@H](n3cc(C)c(=O)[nH]c3=O)C[C@@H]2OP(=O)(O)OC[C@H]2O[C@@H](n3cc(C)c(=O)[nH]c3=O)C[C@@H]2OP(=O)(O)OC[C@H]2O[C@@H](n3cnc4c(=O)[nH]c(N)nc43)[C@H](O)[C@@H]2OP(=O)(O)OC[C@H]2O[C@@H](n3cnc4c(N)ncnc43)[C@H](O)[C@@H]2OP(=O)(O)OC[C@H]2O[C@@H](n3cnc4c(=O)[nH]c(N)nc43)[C@H](O)[C@@H]2OP(=O)(O)OC[C@H]2O[C@@H](n3ccc(N)nc3=O)[C@H](O)[C@@H]2OP(=O)(O)OC[C@H]2O[C@@H](n3cnc4c(N)ncnc43)[C@H](O)[C@@H]2OP(=O)(O)OC[C@H]2O[C@@H](n3cnc4c(N)ncnc43)[C@H](O)[C@@H]2OP(=O)(O)OC[C@H]2O[C@@H](n3cc(C)c(=O)[nH]c3=O)C[C@@H]2OP(CCC#N)N(C(C)C)C(C)C)[C@@H](COP(=O)(O)O[C@H]2C[C@H](n3cc(C)c(=O)[nH]c3=O)O[C@@H]2COP(=O)(O)O[C@H]2[C@@H](O)[C@H](n3ccc(N)nc3=O)O[C@@H]2COP(=O)(O)O[C@H]2[C@@H](O)[C@H](n3cnc4c(N)ncnc43)O[C@@H]2COP(=O)(O)O[C@H]2C[C@H](n3cc(C)c(=O)[nH]c3=O)O[C@@H]2COP(=O)(O)O[C@H]2[C@@H](O)[C@H](n3cnc4c(N)ncnc43)O[C@@H]2COP(=O)(O)O[C@H]2[C@@H](O)[C@H](n3ccc(N)nc3=O)O[C@@H]2COP(=O)(O)O[C@H]2[C@@H](O)[C@H](n3ccc(N)nc3=O)O[C@@H]2COP(=O)(O)O[C@H]2[C@@H](O)[C@H](n3ccc(N)nc3=O)O[C@@H]2COP(=O)(O)O[C@H]2[C@@H](O)[C@H](n3cnc4c(=O)[nH]c(N)nc43)O[C@@H]2COP(=O)(O)O[C@H]2C[C@H](n3cc(C)c(=O)[nH]c3=O)O[C@@H]2COP(=O)(O)O[C@H]2[C@@H](O)[C@H](n3cnc4c(N)ncnc43)O[C@@H]2CO)O1` (some centres not stated): the Tm in the assay with Nucleic Acid [5] came to 53.3 °C. Moreover, the outcome with Nucleic Acid [6] was inactive. Take `CSCCc1nc(N)nc2c1ncn2CC[C@H]1C[C@H](OP(=O)(O)OC[C@H]2O[C@@H](n3cc(C)c(=O)[nH]c3=O)C[C@@H]2OP(=O)(O)OC[C@H]2O[C@@H](n3cnc4c(N)ncnc43)[C@H](O)[C@@H]2OP(=O)(O)OC[C@H]2O[C@@H](n3cc(C)c(=O)[nH]c3=O)C[C@@H]2OP(CCC#N)N(C(C)C)C(C)C)[C@@H](COP(=O)(O)O[C@H]2C[C@H](n3cc(C)c(=O)[nH]c3=O)O[C@@H]2COP(=O)(O)O[C@H]2C[C@H](n3cc(C)c(=O)[nH]c3=O)O[C@@H]2COP(=O)(O)O[C@H]2[C@@H](O)[C@H](n3cnc4c(N)ncnc43)O[C@@H]2COP(=O)(O)O[C@H]2[C@@H](O)[C@H](n3cnc4c(N)ncnc43)O[C@@H]2COP(=O)(O)O[C@H]2[C@@H](O)[C@H](n3cnc4c(N)ncnc43)O[C@@H]2COP(=O)(O)O[C@H]2[C@@H](O)[C@H](n3ccc(N)nc3=O)O[C@@H]2COP(=O)(O)O[C@H]2C[C@H](n3cc(C)c(=O)[nH]c3=O)O[C@@H]2COP(=O)(O)O[C@H]2[C@@H](O)[C@H](n3cnc4c(N)ncnc43)O[C@@H]2COP(=O)(O)O[C@H]2[C@@H](O)[C@H](n3cnc4c(=O)[nH]c(N)nc43)O[C@@H]2COP(=O)(O)O[C@H]2C[C@H](n3cc(C)c(=O)[nH]c3=O)O[C@@H]2COP(=O)(O)O[C@H]2[C@@H](O)[C@H](n3ccc(N)nc3=O)O[C@@H]2COP(=O)(O)O[C@H]2[C@@H](O)[C@H](n3cnc4c(N)ncnc43)O[C@@H]2COP(=O)(O)O[C@H]2C[C@H](n3cc(C)c(=O)[nH]c3=O)O[C@@H]2COP(=O)(O)O[C@H]2[C@@H](O)[C@H](n3cnc4c(N)ncnc43)O[C@@H]2COP(=O)(O)O[C@H]2C[C@H](n3cc(C)c(=O)[nH]c3=O)O[C@@H]2CO)O1` (some centres not stated): the outcome with Nucleic Acid [4] was Active.
